High-throughput results (PubChem BioAssay)
A selection: hits, their analogues and other compounds. The true share with any hit is near 2.8%.
Wee1 stabilizer = blocks degradation of human Wee1 kinase; HeLa Luc-Wee1K328M stability, luciferase luminescence; 100% = proteasome inhibitor MG132 effect; reporter increase, % at 5 µM; 220,000 compounds, 1.2% hits; AID 1321;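 active = activation above the mean of all tested compounds plus 3 SD, set per screening run, cut at about 8.8% in these data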;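 also: cells exposed to compound for 20 h before luminescence read; 0% = DMSO alone and 100% = MG132 at 30 µM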
Target sequence (P30291 whole entry K328M): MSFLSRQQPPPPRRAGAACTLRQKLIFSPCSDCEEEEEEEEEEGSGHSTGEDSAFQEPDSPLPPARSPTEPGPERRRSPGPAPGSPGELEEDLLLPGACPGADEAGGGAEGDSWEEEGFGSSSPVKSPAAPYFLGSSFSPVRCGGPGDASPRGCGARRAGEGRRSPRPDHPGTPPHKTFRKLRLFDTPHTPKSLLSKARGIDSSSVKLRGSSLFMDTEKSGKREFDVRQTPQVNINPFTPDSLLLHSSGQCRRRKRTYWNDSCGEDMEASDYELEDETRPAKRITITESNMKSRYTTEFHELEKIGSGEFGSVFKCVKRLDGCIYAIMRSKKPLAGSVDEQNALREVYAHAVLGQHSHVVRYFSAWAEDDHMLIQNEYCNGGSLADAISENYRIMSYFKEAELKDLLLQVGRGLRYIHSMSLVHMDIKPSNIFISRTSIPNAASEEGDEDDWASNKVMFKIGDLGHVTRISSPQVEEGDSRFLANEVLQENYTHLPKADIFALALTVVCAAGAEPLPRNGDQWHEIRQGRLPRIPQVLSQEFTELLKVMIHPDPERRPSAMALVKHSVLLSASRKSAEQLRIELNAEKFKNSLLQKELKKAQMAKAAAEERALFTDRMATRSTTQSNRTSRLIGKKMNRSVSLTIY
RBBP9 inh = human RBBP9 hydrolase inhibition. inhibition, % at 7.94 µM. recombinant RBBP9, FP-Rh probe fluorescence polarization. O75884. 220,000 compounds, 0.2% hits;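 active = inhibition above the campaign mean of all tested compounds plus 3 SD, cut at about 14% in these data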;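 also: plate controls were DMSO wells with RBBP9 for no effect and wells lacking RBBP9 protein for full effect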
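Assay system: recombinant human RBBP9; Reagent: Serine-hydrolase probe FP-Rh, 375 nM pre-mixing; Doses: 7.94 µM single dose, 0.794% DMSO; Incubation: 30 min then 45 min, 25 °C; Detection: fluorescence polarization (mP), excitation 525 nm, emission 598 nm; Evaluation: percent inhibition from mP, scaled between DMSO and no-protein wells.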
14-3-3 Bad PPI = disrupts binding of bovine 14-3-3 zeta to phospho-Bad peptide; P63103; TR-FRET 14-3-3zeta/Dy647-pBad peptide displacement, 1 h; inhibition, % at 21.7 µM; 220,000 compounds, 0.71% hits;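 active = inhibition above about 70%, limit read from the data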;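 also: 0% = full 14-3-3 plus peptide FRET controls and 100% = background without 14-3-3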
eIF4E-4G inh = eIF4E/eIF4G interaction inhibition in translation initiation | TR-FRET eIF4E-eIF4GI(517-606) binding, 2 h | 220,000 compounds, 0.37% hits | AID 782 | inhibition, % at 21.7 µM | P63073+Q04637;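 also: 0% = full FRET control wells and 100% = background wells lacking eIF4GI fragment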
p47phox inh = blocks human p47phox regulatory protein of NADPH oxidases | p47phox/p22phox peptide binding, fluorescence polarization, 2 h | inhibition, % at 24.7 µM | 220,000 compounds, 0.53% hits | AID 1274;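 also: 0% = p47phox with labelled peptide and 100% = labelled peptide alone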
The depositor's hits bear a star; [ ] = another dose, or the depositor's remark.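 The calls were made as follows, unless noted: active = inhibition above about 30% (limit read from the data); inactive = the rest.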

`Clc1ccccc1-c1ncc2ccccn12` gave Wee1 stabilizer 8.9*, RBBP9 inh 3.8, 14-3-3 Bad PPI 26.1, eIF4E-4G inh 7.7 and p47phox inh -7.0.
For CCCSc1nc2c(c(=O)[nH]c(=O)n2C)n1Cc1ccc(C)cc1 the results were Wee1 stabilizer 6.2, RBBP9 inh 1.9, 14-3-3 Bad PPI 10.9, eIF4E-4G inh 1.4 and p47phox inh 33.3*.
Screening O=C(CSc1nnc(-c2ccccc2)n1C1CCCCC1)Nc1ccc(S(=O)(=O)Nc2ccccn2)cc1 returned Wee1 stabilizer 0.2, RBBP9 inh -13.0, 14-3-3 Bad PPI 10.6, eIF4E-4G inh 52.8* and p47phox inh -21.5.
COC(=O)c1ccccc1NC(=O)/C=N/O was read as Wee1 stabilizer 2.7, RBBP9 inh 4.2, 14-3-3 Bad PPI 2.4, eIF4E-4G inh -6.0 and p47phox inh -17.2.
Screening Nc1ccc(O)c2c1C(=O)c1ccccc1C2=O returned Wee1 stabilizer 0.0, RBBP9 inh 11.4, 14-3-3 Bad PPI 55.3, eIF4E-4G inh 30.7*[fluorescence artefact?] and p47phox inh 54.2*.
`COc1cc(/C=N/OCC(=O)Nc2cc(C)on2)ccc1OCc1ccccc1` gave Wee1 stabilizer 3.9, RBBP9 inh -20.7, 14-3-3 Bad PPI 4.4, eIF4E-4G inh -3.7 and p47phox inh -17.3.
Screening Cc1cccc(/C(N)=N/OC(=O)COc2ccccc2Cl)c1 returned Wee1 stabilizer 12.5*, RBBP9 inh -0.5, 14-3-3 Bad PPI 6.7, eIF4E-4G inh 0.3 and p47phox inh -3.5.
`CCSc1ncc(/C=N/Nc2ccccc2)n1C` gave Wee1 stabilizer 0.4, RBBP9 inh -8.5, 14-3-3 Bad PPI -4.4, eIF4E-4G inh -4.6 and p47phox inh -9.6.
COc1ccc2no[n+]([O-])c2c1 was read as Wee1 stabilizer 1.9, RBBP9 inh 9.9, 14-3-3 Bad PPI 8.8, eIF4E-4G inh -2.6 and p47phox inh -5.2.
For COc1ccc(NC(=O)CSc2nc(O)cc(=O)[nH]2)c(OC)c1 the results were Wee1 stabilizer 2.5, RBBP9 inh 0.1, 14-3-3 Bad PPI -3.9, eIF4E-4G inh 95.6* and p47phox inh 2.7.
COc1ccc(Cl)cc1NC(=O)CN(C)CC(=O)Nc1ccc(C)cc1Br was read as Wee1 stabilizer -0.3, RBBP9 inh -9.9, 14-3-3 Bad PPI -3.4, eIF4E-4G inh -1.4 and p47phox inh -6.7.
`NS(=O)(=O)c1ccc(N/N=C/c2cn(-c3ccccc3)nc2-c2cccs2)c([N+](=O)[O-])c1` gave Wee1 stabilizer 4.4, RBBP9 inh 2.3, 14-3-3 Bad PPI -4.5, eIF4E-4G inh -10.1 and p47phox inh 8.8.
Screening C#CCOCCOCCOCCNc1nc(N2CCN(C(=O)[C@H](Cc3cc4ccccc4[nH]3)n3cc([C@@H](N)Cc4ccc(O)cc4)nn3)CC2)nc(N2CCN(C(=O)[C@H](Cc3cc4ccccc4[nH]3)n3cc([C@@H](N)CC(C)C)nn3)CC2)n1 returned 14-3-3 Bad PPI 35.6, eIF4E-4G inh 14.9 and p47phox inh 73.4*.
`CCOC(=O)C1CCN(C(=O)Nc2ccc(OCc3ccccc3)cc2)CC1` gave Wee1 stabilizer 1.8, RBBP9 inh -1.0, 14-3-3 Bad PPI -0.3, eIF4E-4G inh 1.6 and p47phox inh 43.5*.
CCC(C)NC(=O)CN1C(=O)C(CC)Sc2ccccc21 (stereo unspecified) was read as Wee1 stabilizer 2.7, RBBP9 inh -3.3, 14-3-3 Bad PPI -11.7, eIF4E-4G inh -1.0 and p47phox inh -2.0.
COc1ccc(/C(N)=N/OC(=O)COc2ccccc2Cl)cc1 was read as Wee1 stabilizer 0.7, RBBP9 inh 0.8, 14-3-3 Bad PPI 5.5, eIF4E-4G inh 1.3 and p47phox inh -0.1.
For Cc1c(Br)cc(C(=O)O)c(C)c1C the results were Wee1 stabilizer -2.2, RBBP9 inh 0.6, 14-3-3 Bad PPI 12.3, eIF4E-4G inh 7.0 and p47phox inh -3.2.
Screening COc1cc(C(c2nnnn2C2CCCC2)N2CCN(C)CC2)cc(OC)c1OC (stereo unspecified) returned Wee1 stabilizer -2.2, RBBP9 inh 3.5, 14-3-3 Bad PPI 79.7*, eIF4E-4G inh -2.4 and p47phox inh -0.3.
For Nc1ncc(-c2ccc([N+](=O)[O-])cc2)cn1 the results were Wee1 stabilizer -2.0, RBBP9 inh -4.5, 14-3-3 Bad PPI 9.0, eIF4E-4G inh 6.3 and p47phox inh 78.4*.
Screening COc1cc(-c2nnc(COC(=O)c3c4c(nc5ccccc35)CCCC4)o2)cc(OC)c1OC returned Wee1 stabilizer 10.0*, RBBP9 inh -10.3, 14-3-3 Bad PPI -3.3, eIF4E-4G inh -0.3 and p47phox inh -9.0.
O=C(NCc1cccnc1)Nc1cccc(F)c1 was read as Wee1 stabilizer 0.8, RBBP9 inh -3.5, 14-3-3 Bad PPI -5.5, eIF4E-4G inh -3.0 and p47phox inh 8.8.
CCO[C@H]1OC(C(=O)Nc2ccccc2)=C[C@@H](C)[C@@H]1CCCO was read as Wee1 stabilizer -0.7, RBBP9 inh 6.0, 14-3-3 Bad PPI 5.1, eIF4E-4G inh 3.8 and p47phox inh -8.2.
`Cc1ccnc(NC(=O)c2cccs2)c1` gave Wee1 stabilizer 4.0, RBBP9 inh 0.8, 14-3-3 Bad PPI 85.9*, eIF4E-4G inh -0.9 and p47phox inh -0.8.
CN(C(=O)C1CCCO1)c1nnc(-c2cnccn2)s1 (stereo unspecified) was read as Wee1 stabilizer -1.5, RBBP9 inh -4.7, 14-3-3 Bad PPI 11.0, eIF4E-4G inh 5.8 and p47phox inh -0.3.
For O=C(COc1ccc2c(c1)CCC2)N1CCN(c2ccccc2F)CC1 the results were Wee1 stabilizer 10.1*, RBBP9 inh -5.0, 14-3-3 Bad PPI -2.2, eIF4E-4G inh 1.2 and p47phox inh 5.8.
Screening CCCCNC(=S)N/N=C/C1=CCC2CC1C2(C)C (stereo unspecified) returned Wee1 stabilizer 8.9*, RBBP9 inh -4.8, 14-3-3 Bad PPI -0.1, eIF4E-4G inh 7.7 and p47phox inh -5.2.
O=C1c2ccccc2C(=O)N1CCCCSc1nnc2ccccn12 was read as Wee1 stabilizer 2.7, RBBP9 inh 0.5, 14-3-3 Bad PPI 0.6, eIF4E-4G inh 3.4 and p47phox inh 132.7*.
Cc1cccnc1NC(=S)NC(=O)c1cccs1 was read as Wee1 stabilizer 12.6*, RBBP9 inh 7.5, 14-3-3 Bad PPI -19.5, eIF4E-4G inh 1.2 and p47phox inh -17.5.
`CCCN1C(=O)c2cc(C(=O)O)ccc2C1O` (stereo unspecified) gave Wee1 stabilizer -1.2, RBBP9 inh 1.2, 14-3-3 Bad PPI 82.5*, eIF4E-4G inh 7.0 and p47phox inh -8.4.
For COc1ccc(CCCC(=O)N/N=C\c2cccs2)cc1 the results were Wee1 stabilizer 2.4, RBBP9 inh -4.3, 14-3-3 Bad PPI 97.3*, eIF4E-4G inh 2.3 and p47phox inh -2.6.
Screening O=C1S/C(=C\c2ccc(O)c([N+](=O)[O-])c2)C(=O)N1c1ccccc1Cl returned Wee1 stabilizer -1.1, RBBP9 inh -0.8, 14-3-3 Bad PPI -3.8, eIF4E-4G inh -2.0 and p47phox inh -1.7.
